By IC50 is commonly meant the concentration at which inhibition is half-maximal.

Assay [1] addresses 5-hydroxytryptamine receptor 6 (Homo sapiens, UniProt P50406). Put plainly: Inhibition of 5HT6 receptor.
Assay [2] deals with Cytochrome P450 2C9 (Homo sapiens, UniProt P11712). The assay can be described thus: Inhibition of CYP2C9. It is filed as ADME.
The target in assay [3] is T1, 5-hydroxytryptamine receptor 1A (Homo sapiens, UniProt P08908).
T1 sequence (P08908 whole entry): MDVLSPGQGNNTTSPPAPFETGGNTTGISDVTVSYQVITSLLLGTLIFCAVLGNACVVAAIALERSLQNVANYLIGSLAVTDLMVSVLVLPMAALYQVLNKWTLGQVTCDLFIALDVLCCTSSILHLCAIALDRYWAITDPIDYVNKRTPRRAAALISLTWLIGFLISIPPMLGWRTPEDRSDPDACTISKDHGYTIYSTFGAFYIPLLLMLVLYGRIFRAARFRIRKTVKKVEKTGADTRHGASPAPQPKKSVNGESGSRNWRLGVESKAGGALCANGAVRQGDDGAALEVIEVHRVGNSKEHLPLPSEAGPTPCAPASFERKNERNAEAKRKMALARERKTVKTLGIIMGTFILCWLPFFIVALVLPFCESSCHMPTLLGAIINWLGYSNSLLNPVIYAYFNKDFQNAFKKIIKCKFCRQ
The assay can be described thus: Inhibition of 5HT1A receptor.

In assay [4] the target is T2, D(4) dopamine receptor (Homo sapiens, UniProt P21917).
T2 sequence (P21917 whole entry): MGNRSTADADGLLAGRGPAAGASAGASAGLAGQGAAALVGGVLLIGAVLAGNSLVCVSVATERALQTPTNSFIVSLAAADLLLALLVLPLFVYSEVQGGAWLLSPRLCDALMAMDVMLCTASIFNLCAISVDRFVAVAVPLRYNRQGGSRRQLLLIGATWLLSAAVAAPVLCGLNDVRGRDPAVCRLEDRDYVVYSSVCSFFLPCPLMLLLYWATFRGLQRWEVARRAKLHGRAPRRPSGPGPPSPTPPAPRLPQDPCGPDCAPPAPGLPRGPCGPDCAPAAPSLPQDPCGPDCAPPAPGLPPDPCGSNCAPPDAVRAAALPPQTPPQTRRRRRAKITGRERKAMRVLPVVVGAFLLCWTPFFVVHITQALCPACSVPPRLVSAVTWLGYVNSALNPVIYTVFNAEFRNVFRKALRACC
The assay can be described thus: Inhibition of dopamine D4 receptor.

Assay [5] addresses 5-hydroxytryptamine receptor 7 (Homo sapiens, UniProt P34969). The assay can be described thus: Inhibition of 5HT7 receptor.
The target in assay [6] is D(3) dopamine receptor (Homo sapiens, UniProt P35462). Put plainly: Inhibition of dopamine D3 receptor.
Chain of D(3) dopamine receptor (P35462 whole entry): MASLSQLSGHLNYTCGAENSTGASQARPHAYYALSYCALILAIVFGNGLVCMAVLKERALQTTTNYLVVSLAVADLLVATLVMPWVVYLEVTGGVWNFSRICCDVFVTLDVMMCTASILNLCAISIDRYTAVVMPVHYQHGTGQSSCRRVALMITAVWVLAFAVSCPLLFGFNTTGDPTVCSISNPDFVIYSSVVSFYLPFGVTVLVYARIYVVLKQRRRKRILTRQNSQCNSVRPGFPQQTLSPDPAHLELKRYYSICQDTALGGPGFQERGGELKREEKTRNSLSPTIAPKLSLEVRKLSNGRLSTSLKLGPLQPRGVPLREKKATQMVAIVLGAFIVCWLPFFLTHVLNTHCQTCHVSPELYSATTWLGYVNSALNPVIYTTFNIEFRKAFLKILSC
In assay [7] the test system is Mus musculus. The assay can be described thus: Antidepressant activity in mouse assessed as decrease in duration of immobility at 100 mg/kg, po during final 5 mins of the 6 mins session by forced swimming test. It counts as functional. On the set-up: scale not given: the % may be the effect or the level left. A digest of the protocol: (§1)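 Mice swam 10 min in a 25-cm glass cylinder (10 cm diameter) holding 15 cm of water at 23 1 °C. Twenty-four hours later, drug was given po 60 min before retesting. Immobility (floating upright with only small movements keeping head above water) was totalled over the last 5 min of the 6-min test.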

The target of assay [8] is Cytochrome P450 2D6 (Homo sapiens, UniProt P10635). The assay can be described thus: Inhibition of CYP2D6. It is filed as ADME.
Chain of Cytochrome P450 2D6 (P10635 whole entry): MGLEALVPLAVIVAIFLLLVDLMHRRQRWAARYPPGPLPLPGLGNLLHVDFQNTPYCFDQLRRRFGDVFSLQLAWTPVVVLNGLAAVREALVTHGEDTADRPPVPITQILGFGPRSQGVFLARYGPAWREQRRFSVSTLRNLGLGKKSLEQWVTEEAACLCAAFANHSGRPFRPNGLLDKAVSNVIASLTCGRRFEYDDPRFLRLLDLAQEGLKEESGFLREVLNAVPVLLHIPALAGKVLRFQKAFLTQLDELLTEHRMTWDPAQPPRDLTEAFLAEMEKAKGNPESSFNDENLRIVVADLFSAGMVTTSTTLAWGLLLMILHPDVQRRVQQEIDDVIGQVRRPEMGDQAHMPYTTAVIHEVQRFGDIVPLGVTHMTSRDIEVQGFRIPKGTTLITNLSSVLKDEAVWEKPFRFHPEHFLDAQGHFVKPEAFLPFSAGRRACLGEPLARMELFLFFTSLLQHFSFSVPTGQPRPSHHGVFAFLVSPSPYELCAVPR
Assay [9] has as its target T3, Cytochrome P450 1A2 (Homo sapiens, UniProt P05177).
T3 sequence (P05177 whole entry): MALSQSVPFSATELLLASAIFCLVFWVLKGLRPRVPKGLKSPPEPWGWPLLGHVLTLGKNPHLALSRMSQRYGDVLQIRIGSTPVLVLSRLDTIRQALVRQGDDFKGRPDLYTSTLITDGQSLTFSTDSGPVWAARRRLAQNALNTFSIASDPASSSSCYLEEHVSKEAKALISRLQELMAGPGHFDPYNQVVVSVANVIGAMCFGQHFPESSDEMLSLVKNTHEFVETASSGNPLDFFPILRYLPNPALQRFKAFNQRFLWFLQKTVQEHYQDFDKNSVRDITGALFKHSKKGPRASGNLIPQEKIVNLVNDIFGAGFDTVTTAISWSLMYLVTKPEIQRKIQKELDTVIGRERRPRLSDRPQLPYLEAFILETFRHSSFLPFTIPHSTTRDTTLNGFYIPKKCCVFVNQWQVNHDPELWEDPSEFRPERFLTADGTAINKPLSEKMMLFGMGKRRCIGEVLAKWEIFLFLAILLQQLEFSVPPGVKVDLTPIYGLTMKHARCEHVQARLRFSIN
The assay can be described thus: Inhibition of CYP1A2. It is filed as ADME.

Assay [10] addresses Cytochrome P450 3A4 (Homo sapiens, UniProt P08684). The assay can be described thus: Inhibition of CYP3A4. It counts as ADME.
For assay [11], the target named is D(2) dopamine receptor (Homo sapiens, UniProt P14416). The assay can be described thus: Inhibition of dopamine D2 receptor.
Chain of D(2) dopamine receptor (P14416 whole entry): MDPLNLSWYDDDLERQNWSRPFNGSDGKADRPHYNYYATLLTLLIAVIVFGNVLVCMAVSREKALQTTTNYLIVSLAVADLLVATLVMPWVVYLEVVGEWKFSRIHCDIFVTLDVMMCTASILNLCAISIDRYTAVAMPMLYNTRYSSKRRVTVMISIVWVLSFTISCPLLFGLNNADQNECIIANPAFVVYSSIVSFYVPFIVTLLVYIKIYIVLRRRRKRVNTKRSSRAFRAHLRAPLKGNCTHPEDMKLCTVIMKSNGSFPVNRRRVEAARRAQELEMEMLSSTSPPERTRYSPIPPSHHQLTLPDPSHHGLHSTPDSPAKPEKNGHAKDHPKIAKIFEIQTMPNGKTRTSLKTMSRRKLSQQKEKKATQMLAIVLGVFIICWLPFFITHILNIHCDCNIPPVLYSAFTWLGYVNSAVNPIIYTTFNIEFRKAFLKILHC
The subject of assay [12] is Mus musculus. Put plainly: Antidepressant activity in mouse assessed as decrease in duration of immobility at 10 mg/kg, po during final 5 mins of the 6 mins session by forced swimming test. It counts as functional. Set-up: scale not given: the % may be the effect or the level left. In outline:
as §1

Bounds are passed on as bounds.

Chain of Cytochrome P450 3A4 (P08684 whole entry): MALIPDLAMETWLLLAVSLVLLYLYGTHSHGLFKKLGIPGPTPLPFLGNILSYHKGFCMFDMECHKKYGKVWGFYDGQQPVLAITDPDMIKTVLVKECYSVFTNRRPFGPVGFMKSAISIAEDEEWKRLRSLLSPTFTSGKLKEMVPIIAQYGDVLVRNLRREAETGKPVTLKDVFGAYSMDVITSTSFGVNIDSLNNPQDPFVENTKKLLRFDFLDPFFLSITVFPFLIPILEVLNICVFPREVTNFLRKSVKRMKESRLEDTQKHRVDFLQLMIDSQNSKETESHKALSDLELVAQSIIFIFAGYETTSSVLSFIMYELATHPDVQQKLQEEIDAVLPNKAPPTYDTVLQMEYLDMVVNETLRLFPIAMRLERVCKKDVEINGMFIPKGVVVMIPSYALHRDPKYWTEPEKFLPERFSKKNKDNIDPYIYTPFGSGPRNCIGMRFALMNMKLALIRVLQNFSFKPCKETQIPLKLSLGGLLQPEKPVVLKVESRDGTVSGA
Chain of Cytochrome P450 2C9 (P11712 whole entry): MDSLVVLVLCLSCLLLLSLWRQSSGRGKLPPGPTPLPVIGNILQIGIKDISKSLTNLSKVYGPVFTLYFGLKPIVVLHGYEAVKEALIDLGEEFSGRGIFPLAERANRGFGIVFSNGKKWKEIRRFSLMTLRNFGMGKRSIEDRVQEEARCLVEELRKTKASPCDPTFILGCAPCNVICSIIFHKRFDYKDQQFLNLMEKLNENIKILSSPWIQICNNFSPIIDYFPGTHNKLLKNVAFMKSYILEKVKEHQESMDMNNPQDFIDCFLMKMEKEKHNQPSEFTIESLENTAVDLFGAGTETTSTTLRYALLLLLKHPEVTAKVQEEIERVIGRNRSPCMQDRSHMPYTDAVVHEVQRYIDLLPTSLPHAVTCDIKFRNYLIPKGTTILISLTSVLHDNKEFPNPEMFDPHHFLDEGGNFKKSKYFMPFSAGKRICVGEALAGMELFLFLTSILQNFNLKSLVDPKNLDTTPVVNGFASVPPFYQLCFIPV
Chain of 5-hydroxytryptamine receptor 6 (P50406 whole entry): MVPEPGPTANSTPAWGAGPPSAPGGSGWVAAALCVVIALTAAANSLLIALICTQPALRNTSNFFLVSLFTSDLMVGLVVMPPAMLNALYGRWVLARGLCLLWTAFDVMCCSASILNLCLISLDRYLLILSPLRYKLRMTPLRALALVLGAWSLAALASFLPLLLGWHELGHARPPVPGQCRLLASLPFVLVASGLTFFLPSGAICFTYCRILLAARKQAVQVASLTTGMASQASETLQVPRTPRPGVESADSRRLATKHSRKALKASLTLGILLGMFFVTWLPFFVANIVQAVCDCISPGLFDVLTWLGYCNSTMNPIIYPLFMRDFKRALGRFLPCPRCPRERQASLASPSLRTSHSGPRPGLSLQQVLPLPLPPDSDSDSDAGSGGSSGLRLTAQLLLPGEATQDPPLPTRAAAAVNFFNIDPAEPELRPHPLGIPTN
Chain of 5-hydroxytryptamine receptor 7 (P34969 whole entry): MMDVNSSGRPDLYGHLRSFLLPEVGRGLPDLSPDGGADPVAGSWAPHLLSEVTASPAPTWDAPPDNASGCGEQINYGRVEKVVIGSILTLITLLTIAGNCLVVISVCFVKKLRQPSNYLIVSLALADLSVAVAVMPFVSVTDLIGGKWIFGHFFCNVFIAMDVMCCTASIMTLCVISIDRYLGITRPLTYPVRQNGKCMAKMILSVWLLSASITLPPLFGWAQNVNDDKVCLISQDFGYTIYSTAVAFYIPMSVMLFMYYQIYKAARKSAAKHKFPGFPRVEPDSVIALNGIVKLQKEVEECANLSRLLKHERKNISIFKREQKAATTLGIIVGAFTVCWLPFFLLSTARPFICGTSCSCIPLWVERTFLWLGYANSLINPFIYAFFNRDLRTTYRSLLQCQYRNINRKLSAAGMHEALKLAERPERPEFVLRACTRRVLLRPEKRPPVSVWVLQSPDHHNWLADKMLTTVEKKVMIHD

Consider `Cc1c(C(=O)NCCCN2CCN(c3cccc(Cl)c3Cl)CC2)cc(-c2ccccc2)n1C`, for which the IC50 came out at 713 nM in [1]; 9700 nM in assay [2]; 54 nM in [3]; 984 nM in assay [4]; 333 nM in assay [5]; 915 nM in [6]. The IC50 is more than 20000 nM in assay [8], more than 20000 nM in assay [9], more than 20000 nM in assay [10] and 2540 nM in [11]. Further, the Activity was less than 25% in [7] and 80% in assay [12].

These data come from ChEMBL document CHEMBL1154983, “Arylpiperazine-containing pyrrole 3-carboxamide derivatives targeting serotonin 5-HT(2A), 5-HT(2C), and the serotonin transporter as a potential antidepressant” (Bioorg Med Chem Lett, 2010).
